Experimental data published in ChEMBL document CHEMBL1938318, “Design, synthesis and evaluation of novel molecules with a diphenyl ether nucleus as potential antitubercular agents” (Bioorg Med Chem Lett, 2012).
The source made the active and inactive calls. No cut-off for these calls is given here.

Tests used:
[1] = tested on: Mycobacterium tuberculosis; experiment: Antitubercular activity against Mycobacterium bovis BCG infected in BALB/c mouse assessed as reduction in perivascular accumulation of lymphocytes in lungs at 25 mg/kg, po qd administered 48 hrs post infection for 6 weeks by hematoxylin/eosin staining; format: functional, organism-based; set-up: dose 25 mg/kg; settings: variant bovis BCG
[2] = tested on: Mycobacterium tuberculosis; experiment: Antitubercular activity against Mycobacterium bovis BCG infected in BALB/c mouse assessed as reduction in peribronchial accumulation of lymphocytes in lungs at 25 mg/kg, po qd administered 48 hrs post infection for 6 weeks by hematoxylin/eosin staining; format: functional, organism-based; set-up: dose 25 mg/kg; settings: variant bovis BCG
[3] = tested on: Mycobacterium tuberculosis; experiment: Antitubercular activity against Mycobacterium bovis BCG infected in BALB/c mouse assessed as reduction in perivascular accumulation of epitheloid macrophages in lungs at 25 mg/kg, po qd administered 48 hrs post infection for 6 weeks by hematoxylin/eosin staining; format: functional, organism-based; set-up: dose 25 mg/kg; settings: variant bovis BCG
[4] = tested on: Mycobacterium tuberculosis; experiment: Antitubercular activity against Mycobacterium bovis BCG infected in BALB/c mouse assessed as reduction in peribronchial accumulation of granulocytes in lungs at 25 mg/kg, po qd administered 48 hrs post infection for 6 weeks by hematoxylin/eosin staining; format: functional, organism-based; set-up: dose 25 mg/kg; settings: variant bovis BCG
[5] = tested on: Mycobacterium tuberculosis; experiment: Antitubercular activity against Mycobacterium bovis BCG infected in BALB/c mouse assessed as log reduction in CFU in lungs at 25 mg/kg, po qd administered 48 hrs post infection for 6 weeks measured after 6 weeks (reference value: 4.64+/-0.17 log10CFU); format: functional, variant bovis BCG
Outline: (§1)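 Female BALB/c mice infected intravenously with approx. 1 × 10⁵ CFU M. bovis BCG; compound given orally at 25 mg/kg once daily for six weeks, then sacrificed. Lung and spleen homogenates plated on modified Lowenstein-Jensen medium, colonies counted after six weeks at 37 °C; mean log10 CFU per organ versus vehicle-treated group (n = 6–8 mice/group).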

[6] = tested on: Mycobacterium tuberculosis; experiment: Antitubercular activity against Mycobacterium bovis BCG infected in BALB/c mouse assessed as reduction in perivascular accumulation of granulocytes in lungs at 25 mg/kg, po qd administered 48 hrs post infection for 6 weeks by hematoxylin/eosin staining; format: functional, organism-based; set-up: dose 25 mg/kg; settings: variant bovis BCG
[7] = tested on: Mycobacterium tuberculosis; experiment: Antitubercular activity against Mycobacterium bovis BCG infected in BALB/c mouse assessed as reduction in peribronchial accumulation of epitheloid macrophages in lungs at 25 mg/kg, po qd administered 48 hrs post infection for 6 weeks by hematoxylin/eosin staining; format: functional, organism-based; set-up: dose 25 mg/kg; settings: variant bovis BCG
[8] = tested on: Mycobacterium tuberculosis; experiment: Antitubercular activity against Mycobacterium bovis BCG infected in BALB/c mouse assessed as log reduction in CFU in spleen at 25 mg/kg, po qd administered 48 hrs post infection for 6 weeks measured after 6 weeks (reference value: 4.79+/-0.25 log10CFU); format: functional, variant bovis BCG; outline: as §1

Compound	Activity [1]	Activity [2]	Activity [3]	Activity [4]	log10cfu [5]	Activity [6]	Activity [7]	log10cfu [8]
O=C(Cc1cccc(Oc2ccccc2)c1)Nc1ccc(Cl)c(Cl)c1	Active	Active	Active	Active	2	Active	Active	2
NNC(=O)c1ccncc1 [ISONIAZID]	–	–	–	–	2	–	–	3
